Measurements: ChEMBL document CHEMBL4359929, “Piperidine and piperazine inhibitors of fatty acid amide hydrolase targeting excitotoxic pathology” (Bioorg Med Chem, 2019)
Calls of active or inactive are those of the source. No cut-off for these calls is given here.

Key:
[1] = molecular target: T1, Fatty-acid amide hydrolase 1 (Homo sapiens, UniProt O00519); assay: Inhibition of human recombinant MBP-tagged FAAH expressed in Escherichia coli cells using AAMCA as substrate incubated for 15 mins followed by substrate addition and measured after every 20 mins for 4 hrs by fluorescence based assay
T1 sequence (O00519 whole entry): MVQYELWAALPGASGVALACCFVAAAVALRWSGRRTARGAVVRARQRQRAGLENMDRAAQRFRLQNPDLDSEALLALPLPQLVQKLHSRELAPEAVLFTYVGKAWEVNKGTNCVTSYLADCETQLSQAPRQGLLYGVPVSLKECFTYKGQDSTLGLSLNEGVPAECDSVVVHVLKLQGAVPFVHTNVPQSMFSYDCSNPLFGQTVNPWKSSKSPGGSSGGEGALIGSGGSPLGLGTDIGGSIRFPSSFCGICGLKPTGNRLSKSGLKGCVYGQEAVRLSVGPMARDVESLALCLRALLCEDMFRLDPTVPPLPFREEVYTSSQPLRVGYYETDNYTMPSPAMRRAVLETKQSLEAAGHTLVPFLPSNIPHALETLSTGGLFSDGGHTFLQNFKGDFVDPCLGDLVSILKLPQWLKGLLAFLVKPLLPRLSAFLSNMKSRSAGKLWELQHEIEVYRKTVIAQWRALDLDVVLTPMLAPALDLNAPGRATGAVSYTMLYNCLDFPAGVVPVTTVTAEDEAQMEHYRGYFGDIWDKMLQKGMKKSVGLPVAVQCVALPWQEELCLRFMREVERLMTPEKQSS
Procedure, shortened: (§1)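 Fluorescent enzyme assay in throughput format. Human recombinant FAAH or purified rat FAAH used arachidonoyl 7-amino-4-methylcoumarin amide as substrate; human recombinant MGL was run by a similar fluorometric procedure.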

[2] = molecular target: T2, Fatty-acid amide hydrolase 1 (Rattus norvegicus, UniProt P97612); assay: Inhibition of rat recombinant His/GST-tagged FAAH expressed in Escherichia coli cells using AAMCA as substrate incubated for 15 mins followed by substrate addition and measured after every 20 mins for 4 hrs by fluorescence based assay; procedure, shortened: as §1
T2 sequence (P97612 whole entry): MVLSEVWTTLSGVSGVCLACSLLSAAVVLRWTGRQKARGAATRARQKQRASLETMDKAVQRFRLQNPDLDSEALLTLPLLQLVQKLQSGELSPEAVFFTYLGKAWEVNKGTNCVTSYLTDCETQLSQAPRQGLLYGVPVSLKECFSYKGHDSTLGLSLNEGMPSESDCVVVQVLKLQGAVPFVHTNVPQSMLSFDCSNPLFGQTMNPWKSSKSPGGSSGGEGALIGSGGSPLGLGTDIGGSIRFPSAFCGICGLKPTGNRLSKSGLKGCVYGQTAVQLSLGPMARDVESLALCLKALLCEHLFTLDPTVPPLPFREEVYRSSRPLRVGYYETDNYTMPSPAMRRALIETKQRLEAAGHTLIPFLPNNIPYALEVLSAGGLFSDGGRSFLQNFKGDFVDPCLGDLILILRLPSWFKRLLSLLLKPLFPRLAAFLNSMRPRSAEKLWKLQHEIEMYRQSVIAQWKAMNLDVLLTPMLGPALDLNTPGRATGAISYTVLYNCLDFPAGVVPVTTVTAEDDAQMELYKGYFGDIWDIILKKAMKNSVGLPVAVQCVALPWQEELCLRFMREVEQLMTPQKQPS

Monoglyceride lipase = molecular target: T3, Monoglyceride lipase (Homo sapiens, UniProt Q99685); assay: Inhibition of human recombinant His-tagged MGL expressed in Escherichia coli BL21 DE3 cells using AHMMCE as substrate preincubated with enzyme for 15 mins followed by substrate addition and measured after every 15 mins for 3 hrs by fluorescence based assay; procedure, shortened: as §1
T3 sequence (Q99685 whole entry): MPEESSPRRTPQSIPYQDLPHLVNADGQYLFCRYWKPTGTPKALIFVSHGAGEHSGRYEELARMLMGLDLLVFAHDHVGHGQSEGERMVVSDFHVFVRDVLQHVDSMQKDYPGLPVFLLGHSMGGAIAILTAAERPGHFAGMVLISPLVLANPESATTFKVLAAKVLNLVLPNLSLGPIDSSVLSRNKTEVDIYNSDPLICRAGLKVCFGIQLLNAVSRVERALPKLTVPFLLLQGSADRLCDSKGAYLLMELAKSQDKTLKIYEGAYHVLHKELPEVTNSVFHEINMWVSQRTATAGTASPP

[3] = Stability in human liver microsomes assessed as half life; format: ADME, Microsome
Procedure, shortened: (§2)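 Stability assessed as half-life in human, rat and mouse plasma and gastric fluid, and in human, rat and mouse liver microsomal preparations.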

[4] = Stability in rat liver microsomes assessed as half life; format: ADME, Microsome; procedure, shortened: as §2
[5] = Stability in mouse liver microsomes assessed as half life; format: ADME, Microsome; procedure, shortened: as §2
[6] = Stability in human plasma assessed as half life; format: ADME, cell-free; procedure, shortened: as §2
[7] = Stability in rat plasma assessed as half life; format: ADME, cell-free; procedure, shortened: as §2
[8] = Stability in mouse plasma assessed as half life; format: ADME, cell-free; procedure, shortened: as §2
[9] = Stability in human gastric fluid assessed as half life; format: ADME, tissue-based, Gastric juice; procedure, shortened: as §2
[10] = Stability in rat gastric fluid assessed as half life; format: ADME, tissue-based, Gastric juice; procedure, shortened: as §2
[11] = Stability in mouse gastric fluid assessed as half life; format: ADME, tissue-based, Gastric juice; procedure, shortened: as §2
Homo sapiens [12] = species: Homo sapiens; assay: Selectivity ratio of IC50 for human recombinant His-tagged MGL expressed in Escherichia coli BL21 DE3 cells to IC50 for human recombinant MBP-tagged FAAH expressed in Escherichia coli cells by fluorescence based assay
Homo sapiens [13] = species: Homo sapiens; assay: Selectivity ratio of IC50 for human full length ABHD6 expressed in Escherichia coli cells to IC50 for human recombinant MBP-tagged FAAH expressed in Escherichia coli cells by fluorescence based assay
[14] = molecular target: Cannabinoid receptor 1 (Rattus norvegicus) (UniProt P20272); assay: Displacement of [3H]CP55940 from CB1 receptor in rat brain by competition-equilibrium binding analysis; format: tissue-based
Procedure, shortened: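 Rat brain membranes as CB1 source; competition-equilibrium binding against [3H]CP-55,940.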
Target sequence in this assay (P20272 whole entry): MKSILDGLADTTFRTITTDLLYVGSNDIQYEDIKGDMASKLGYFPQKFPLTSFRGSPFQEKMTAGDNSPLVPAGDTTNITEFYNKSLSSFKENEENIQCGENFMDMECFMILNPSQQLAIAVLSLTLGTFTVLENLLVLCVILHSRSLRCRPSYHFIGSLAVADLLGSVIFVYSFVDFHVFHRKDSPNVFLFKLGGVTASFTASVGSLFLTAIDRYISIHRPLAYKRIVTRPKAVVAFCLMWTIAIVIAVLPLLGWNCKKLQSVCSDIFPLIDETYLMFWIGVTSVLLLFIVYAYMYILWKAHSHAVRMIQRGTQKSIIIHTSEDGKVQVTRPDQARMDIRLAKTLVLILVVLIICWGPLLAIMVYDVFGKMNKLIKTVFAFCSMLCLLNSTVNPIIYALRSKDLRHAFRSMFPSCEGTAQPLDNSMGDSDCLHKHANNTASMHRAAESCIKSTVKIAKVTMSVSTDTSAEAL

[15] = molecular target: Cannabinoid receptor 2 (Mus musculus) (UniProt P47936); assay: Displacement of [3H]CP55940 from mouse CB2 receptor expressed in HEK293 cells by competition-equilibrium binding analysis; format: cell-based
Cannabinoid receptor 2 (Mus musculus), sequence (P47936 whole entry): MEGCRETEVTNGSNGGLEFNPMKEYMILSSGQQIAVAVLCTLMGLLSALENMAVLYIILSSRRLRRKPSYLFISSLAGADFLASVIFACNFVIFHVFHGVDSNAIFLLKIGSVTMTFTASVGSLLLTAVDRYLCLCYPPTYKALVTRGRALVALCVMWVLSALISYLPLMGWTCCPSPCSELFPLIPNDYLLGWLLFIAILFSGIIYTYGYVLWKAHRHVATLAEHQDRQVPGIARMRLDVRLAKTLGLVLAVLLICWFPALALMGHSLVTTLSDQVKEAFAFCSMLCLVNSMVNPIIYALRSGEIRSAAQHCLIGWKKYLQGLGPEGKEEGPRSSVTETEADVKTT
Procedure, shortened: (§3)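 HEK293 cell membranes expressing mouse or human CB2; competition-equilibrium binding against [3H]CP-55,940.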

[16] = molecular target: Cannabinoid receptor 2 (Homo sapiens) (UniProt P34972); assay: Displacement of [3H]CP55940 from human CB2 receptor expressed in HEK293 cells by competition-equilibrium binding analysis; format: cell-based; procedure, shortened: as §3
Cannabinoid receptor 2 (Homo sapiens), sequence (P34972 whole entry): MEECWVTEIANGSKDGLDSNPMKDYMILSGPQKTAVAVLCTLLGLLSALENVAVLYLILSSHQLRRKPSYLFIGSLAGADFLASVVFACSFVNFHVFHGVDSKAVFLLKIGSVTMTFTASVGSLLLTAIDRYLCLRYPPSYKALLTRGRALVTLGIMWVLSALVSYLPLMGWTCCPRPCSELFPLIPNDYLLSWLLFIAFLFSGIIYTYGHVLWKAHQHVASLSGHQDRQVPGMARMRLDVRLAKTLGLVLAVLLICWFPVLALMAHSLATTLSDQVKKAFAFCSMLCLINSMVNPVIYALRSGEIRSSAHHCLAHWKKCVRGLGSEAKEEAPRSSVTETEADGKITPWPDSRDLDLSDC

[17] = Selectivity ratio of IC50 for human recombinant His-tagged MGL expressed in Escherichia coli BL21 DE3 cells to IC50 for rat recombinant His/GST-tagged FAAH expressed in Escherichia coli cells by fluorescence based assay
[18] = Selectivity ratio of IC50 for human full length ABHD6 expressed in Escherichia coli cells to IC50 for rat recombinant His/GST-tagged FAAH expressed in Escherichia coli cells by fluorescence based assay
[19] = molecular target: Cannabinoid receptor 1 (Rattus norvegicus) (UniProt P20272); assay: Displacement of [3H]CP55940 from CB1 receptor in rat brain by competition-equilibrium binding analysis
Target sequence in this assay (P20272 whole entry, looked up): as the sequence (P20272 whole entry) above

## O=C(Oc1cccc(N2CCCCC2)c1)N1CCC(c2ccc(F)cc2)CC1
[1]
  IC50: 40 nM
[2]
  IC50: 6.8 nM
Monoglyceride lipase
  IC50: > 1000 nM
[3]
  half-life: 15 to 25 min
[4]
  half-life: 15 to 25 min
[5]
  half-life: 15 to 25 min
[6]
  half-life: > 60 min
[7]
  half-life: > 60 min
[8]
  half-life: > 60 min
[9]
  half-life: > 60 min
[10]
  half-life: > 60 min
[11]
  half-life: > 60 min
Homo sapiens [12]
  Ratio IC50: > 1000
Homo sapiens [13]
  Ratio IC50: > 1000
[14]
  Activity: inactive
[15]
  Activity: inactive
[16]
  Activity: inactive
[17]
  Ratio IC50: > 1000
[18]
  Ratio IC50: > 1000
[19]
  Activity: inactive

## O=C(Oc1cccc(N2CCS(=O)(=O)CC2)c1)N1CCC(c2ccccc2)CC1
[1]
  IC50: 8 nM
[2]
  IC50: 6 nM
Monoglyceride lipase
  IC50: > 1000 nM
[3]
  half-life: 15 to 25 min
[4]
  half-life: 15 to 25 min
[5]
  half-life: 15 to 25 min
[6]
  half-life: > 60 min
[7]
  half-life: > 60 min
[8]
  half-life: > 60 min
[9]
  half-life: > 60 min
[10]
  half-life: > 60 min
[11]
  half-life: > 60 min
Homo sapiens [12]
  Ratio IC50: > 1000
Homo sapiens [13]
  Ratio IC50: > 1000
[14]
  Activity: inactive
[15]
  Activity: inactive
[16]
  Activity: inactive
[17]
  Ratio IC50: > 1000
[18]
  Ratio IC50: > 1000
[19]
  Activity: inactive

## COc1ccc(N2CCN(C(=O)Oc3cccc(N4CCS(=O)(=O)CC4)c3)[C@H](C)C2)cc1
[1]
  IC50: 11.1 nM
[2]
  IC50: 7.4 nM
Monoglyceride lipase
  IC50: > 1000 nM
[3]
  half-life: 15 to 25 min
[4]
  half-life: 15 to 25 min
[5]
  half-life: 15 to 25 min
[6]
  half-life: > 60 min
[7]
  half-life: > 60 min
[8]
  half-life: > 60 min
[9]
  half-life: > 60 min
[10]
  half-life: > 60 min
[11]
  half-life: > 60 min
Homo sapiens [12]
  Ratio IC50: > 1000
Homo sapiens [13]
  Ratio IC50: > 1000
[14]
  Activity: inactive
[15]
  Activity: inactive
[16]
  Activity: inactive
[17]
  Ratio IC50: > 1000
[18]
  Ratio IC50: > 1000
[19]
  Activity: inactive

## O=C(Oc1cccc(N2CCS(=O)(=O)CC2)c1)N1CCN(c2ccccc2)CC1
[1]
  IC50: 15 nM
[2]
  IC50: 8 nM
Monoglyceride lipase
  IC50: > 1000 nM
[3]
  half-life: 15 to 25 min
[4]
  half-life: 15 to 25 min
[5]
  half-life: 15 to 25 min
[6]
  half-life: > 60 min
[7]
  half-life: > 60 min
[8]
  half-life: > 60 min
[9]
  half-life: > 60 min
[10]
  half-life: > 60 min
[11]
  half-life: > 60 min
Homo sapiens [12]
  Ratio IC50: > 1000
Homo sapiens [13]
  Ratio IC50: > 1000
[14]
  Activity: inactive
[15]
  Activity: inactive
[16]
  Activity: inactive
[17]
  Ratio IC50: > 1000
[18]
  Ratio IC50: > 1000
[19]
  Activity: inactive

## O=C(Oc1cccc(N2CCS(=O)(=O)CC2)c1)N1CCN(Cc2cccc(-c3ccccc3)c2)CC1
[1]
  IC50: 1.9 nM
[2]
  IC50: 2.1 nM
Monoglyceride lipase
  IC50: > 1000 nM
[3]
  half-life: 15 to 25 min
[4]
  half-life: 15 to 25 min
[5]
  half-life: 15 to 25 min
[6]
  half-life: > 60 min
[7]
  half-life: > 60 min
[8]
  half-life: > 60 min
[9]
  half-life: > 60 min
[10]
  half-life: > 60 min
[11]
  half-life: > 60 min
Homo sapiens [12]
  Ratio IC50: > 1000
Homo sapiens [13]
  Ratio IC50: > 1000
[14]
  Activity: inactive
[15]
  Activity: inactive
[16]
  Activity: inactive
[17]
  Ratio IC50: > 1000
[18]
  Ratio IC50: > 1000
[19]
  Activity: inactive
